# This is a sample that favours compounds with a hit; in the whole collection about 1.8% have one here.
# Hck Nef HTS: blocks Nef-activated human Hck kinase; P08631; 220,000 compounds, 0.68% hits; inhibition, % at 20 µM; Recombinant Hck-YEEI plus Nef, Z-Lyte FRET kinase assay;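 active = Hck-Nef kinase inhibition above about 50%, limit read from the data; inactive = inhibition below that limit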;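 also: 0% = DMSO with Hck plus Nef and 100% = Hck alone without Nef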
# Target sequence (P08631 whole entry, looked up): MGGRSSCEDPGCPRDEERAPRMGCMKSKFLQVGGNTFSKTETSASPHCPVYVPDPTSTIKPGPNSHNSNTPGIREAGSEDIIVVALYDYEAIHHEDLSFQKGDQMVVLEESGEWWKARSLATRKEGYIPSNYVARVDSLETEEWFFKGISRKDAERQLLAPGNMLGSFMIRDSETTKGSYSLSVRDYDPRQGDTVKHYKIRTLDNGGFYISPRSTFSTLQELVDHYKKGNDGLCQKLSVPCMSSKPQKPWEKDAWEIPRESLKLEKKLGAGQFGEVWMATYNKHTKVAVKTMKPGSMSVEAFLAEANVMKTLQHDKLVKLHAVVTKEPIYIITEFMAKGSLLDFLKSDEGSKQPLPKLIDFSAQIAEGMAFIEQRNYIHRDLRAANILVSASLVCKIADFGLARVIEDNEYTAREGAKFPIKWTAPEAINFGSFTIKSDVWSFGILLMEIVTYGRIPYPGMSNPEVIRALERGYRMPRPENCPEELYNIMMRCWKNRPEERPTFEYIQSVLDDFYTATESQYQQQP
# RanGTP-Imp inh: disruptors of Ran-importin-beta complex formation – biochemical, FRET, CFP-Ran, YFP-importin-beta, homogeneous, primary screen; cell-free CFP-Ran/YFP-importin-beta FRET ratio; inhibition, % (concentration not given with the values); 300,000 compounds, 1.1% hits; AID 2216;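 active = more than half of the replicate wells show a fall in the fluorescence ratio signal beyond about 16%, limit read from the data, passing the limit was not always enough; inconclusive = exactly half of the replicate wells pass the set limit; inactive = fewer than half of replicates pass the limit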;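 also: 0% = DMSO wells and 100% = Ran loaded with GDP instead of GTP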
# Runt-CBFb FRET: Runt domain-CBFb interaction inhibition; Cerulean-Runt/Venus-CBFb FRET ratio 530/480, 1 h; inhibition, % at 20 µM; 220,000 compounds, 0.46% hits; Q01196+Q13951;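 active = inhibition over about 50% at 20 µM in the single-dose screen, limit read from the data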;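 also: 0% = DMSO wells and 100% = excess unlabeled CBFb competitor control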
#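 Measured by: fluorescence energy transfer, 422 nm excitation, 530/480 nm emission; Assay system: Cerulean-Runt domain; Medium: Tris pH 7.5 buffer with BSA; Measure: loss of energy transfer signal; Controls: 5 µM unlabeled CBFb as full-inhibition high control; Incubation: protein complex preformed 1 h, compound exposure 1 h, room temperature, dark.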
# Runt-SMMHC FRET: blocks binding of human RUNX1 Runt domain to CBFb-SMMHC. Cerulean-Runt/Venus-CBFb-SMMHC FRET ratio 530/480, 1 h. inhibition, % at 20 µM. 220,000 compounds, 0.74% hits;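 active = mean inhibition across duplicate retests at 20 µM reaching about 50%, limit read from the data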;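 also: 0% = DMSO wells and 100% = wells with excess untagged CBFb-SMMHC; inhibitors lower the FRET ratio by blocking Runt binding to CBFb-SMMHC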
# Runt-CBFb TRFRET: disrupts human RUNX1 Runt domain binding to CBFb; TR-FRET RUNX1 Runt domain-CBFb binding; inhibition, % at 20 µM; shares compounds with Runt-CBFb FRET; 480 compounds, 20% hits; in the data active = inhibition above about 40%
# Active calls of the source: *; ? = inconclusive; nt = no result given.
SMILES,Hck Nef HTS,RanGTP-Imp inh,Runt-CBFb FRET,Runt-SMMHC FRET,others
CCOC(=O)c1c(/N=C/N(C)C)sc(/C=N/Nc2ccccc2)c1-c1ccccc1,9,-14,71*,131*,Runt-CBFb TRFRET=-12
COc1cccc2sc3ccc(C#CC4(N)CCCCC4)cc3c(=O)c12,nt,55*,nt,nt,
Oc1ccc(C(=S)N2CCN(Cc3ccccc3)CC2)cc1,-17,3,53*,20,Runt-CBFb TRFRET=-6
COc1ccc(/C=C(\C#N)C(=O)Nc2cccc3ncccc23)cc1OC,32,50*,69*,60*,Runt-CBFb TRFRET=64*
O=C(C#Cc1cccc([N+](=O)[O-])c1)c1ccccc1,7,0,51*,30,Runt-CBFb TRFRET=28
O=[N+]([O-])c1ccc(C2CC(c3ccccc3)=Nc3ccccc3S2)cc1 (configuration not stated),20,-2,56*,-3,Runt-CBFb TRFRET=20
N#C/C(=C\c1c(N(Cc2ccccc2)Cc2ccccc2)nc2ccccn2c1=O)C(N)=O,5,0,3,7,
CC1C=CCC2C(=O)N(c3ccc(OC(=O)c4cccs4)cc3)C(=O)C12 (configuration not stated),17,6,0,-1,
COc1ccc(N/C=C(\C#N)S(=O)(=O)c2ccc(Cl)cc2)c(OC)c1,nt,-5,nt,nt,
Cn1c(-c2ccccc2)cc(=O)c2ccccc21,0,-1,0,-1,
Cc1ccc(C(=O)Nc2cccc(-c3nc4ncccc4o3)c2)cc1,16,-2,4,1,
Cc1ccc2oc(=O)n(Cc3ccc(F)cc3)c2c1,nt,-1,nt,nt,
CN1CCc2cccc3c2[C@H]1Cc1ccc(O)c(O)c1-3,4,3,73*,nt,Runt-CBFb TRFRET=36
COC(=O)C(C)n1nnc2sc(-c3ccccc3)cc2c1=O (configuration not stated),24,nt,58*,124*,Runt-CBFb TRFRET=-98
Cc1cc(OCc2cc(C(=O)N(C)C(C)c3ccccn3)no2)cc(C)c1Cl (configuration not stated),nt,-3,nt,nt,
COc1ccc(OC)c2c1C(=O)C(Cl)=C(Cl)C2=O,-38,1,68*,66*,Runt-CBFb TRFRET=19
O=c1cc(N2CCC3(CC2)OCCO3)[nH]c(=O)n1C1CCCCC1,2,2,1,4,
CCOC(=O)c1cc2c(=O)n3ccccc3nc2n(Cc2ccco2)c1=NC(=O)c1ccc(OC)cc1OC,28,29*,70*,86*,Runt-CBFb TRFRET=52*
CCOC(=O)C1CCCN(c2nc3ccccc3nc2C(C#N)C(=O)OC(C)COC)C1 (configuration not stated),0,?,-3,12,
CCCCn1c(-c2ccncc2)nc2c1c(=O)[nH]c(=O)n2CC(C)C,2,3,75*,2,Runt-CBFb TRFRET=-10
CCCn1c(SCC(=O)Nc2ccc(S(=O)(=O)N(C)C)cc2)n[nH]c1=O,4,6,2,1,
COc1ccc(CCn2c(N)c(C(=O)NCc3ccco3)c3nc4ccccc4nc32)cc1,37,58*,58*,79*,Runt-CBFb TRFRET=26
CN1C=CC2=C(C#N)C(N)C(C#N)(C#N)C(c3ccccc3)C2C1 (configuration not stated),24,40*,71*,62*,Runt-CBFb TRFRET=32
NC(=O)c1c(NC(=O)c2ccc(S(=O)(=O)N3CCOCC3)cc2)sc2c1CCCCC2,2,2,-4,-32,
c1ccc(-c2csc(NNC3=NCCCCC3)n2)cc1,11,-4,51*,52,Runt-CBFb TRFRET=44*
SMILES,Hck Nef HTS,RanGTP-Imp inh,Runt-CBFb FRET,Runt-SMMHC FRET,others
Cc1cc(C)n2nc3nc4c(cc3c2n1)CCCC4,16,5,65*,nt,Runt-CBFb TRFRET=63*
CCC(=O)NC(=S)NNC(=O)c1ccccc1[N+](=O)[O-],18,-3,51*,48,Runt-CBFb TRFRET=-20
COCCCn1c(C(=O)N2CC(C)OC(C)C2)cc2c(=O)n3ccccc3nc21 (configuration not stated),nt,4,nt,nt,
Cc1cc(C)nc(SCC(=O)c2cc3ccccc3oc2=O)n1,15,-1,54*,26,Runt-CBFb TRFRET=14
COc1cc(N2C(=O)C=CC2=O)c(OC)cc1Cl,-157,?,64*,70*,Runt-CBFb TRFRET=11
CCCC(C(=O)NC1CCCC1)N(C(=O)Cn1nnc(-c2ccc(C)o2)n1)c1ccccc1OC (configuration not stated),0,0,53*,3,Runt-CBFb TRFRET=-15
CC(=O)NC1=NN(C(C)=O)C2(S1)C(=O)N(CC(C)C)c1ccc(C)cc12 (configuration not stated),18,1,-1,1,
COc1ccc(N2CCN(C(=O)c3cc4c(=O)n(Cc5ccccc5)ccc4nc3C)CC2)cc1,nt,2,nt,nt,
COc1cc(Cl)c(C)cc1NC(=S)NN,35,2,51*,30,Runt-CBFb TRFRET=16
CC(C)C(C)(C#N)NC(=O)CSc1nnc(-c2ccncc2)n1Cc1ccccc1 (configuration not stated),0,1,56*,32,Runt-CBFb TRFRET=2
COc1ccc(C(=O)N/N=C/c2sc3ccccc3c2O)cc1,4,8,18,71,
c1ccc(-n2cnc3cc(NCc4cccs4)ccc32)cc1,2,?,-1,2,
Oc1ccc(-c2cnns2)c(O)c1,4,1,73*,nt,Runt-CBFb TRFRET=58*
CCC(C)(C)n1nnnc1C(c1ccc2ncccc2c1)N1CCN(c2ccc(O)cc2)CC1 (configuration not stated),8,-1,54*,-1,Runt-CBFb TRFRET=29
CC(C)OC(=O)C(C#N)c1nc2ccccc2nc1N1CCCC1 (configuration not stated),-1,-3,5,4,
S=C(c1ccc(Br)cc1)N1CCN(Cc2ccccc2)CC1,0,-1,54*,50,Runt-CBFb TRFRET=19
COc1ccc(/C=C(\NC(=O)c2ccc(OC)cc2)C(=O)N2CCCCC2)cc1,nt,-4,nt,nt,
Cc1cccc(C)c1NC(=S)NCc1ccncc1,4,0,-4,0,
Cc1cccn2c(=O)c3cc(C(=O)NC4CCCC4)n(C)c3nc12,nt,-1,nt,nt,
COc1ccc2ccccc2c1C(O)c1nccn1C (configuration not stated),1,0,55*,115*,Runt-CBFb TRFRET=-2
CNC(=S)Nc1cc(OC)c(NC(=O)c2ccco2)cc1OC,25,2,2,-2,
COc1ccc(C2CC(c3ccccc3)=NN2C(=O)CCC(=O)O)cc1 (configuration not stated),nt,7,nt,nt,
COc1ccccc1CCn1c(N)c(C#N)c2nc3ccccc3nc21,16,56*,80*,140*,Runt-CBFb TRFRET=37
Oc1ccc2ccccc2c1C=NCc1ccccc1,-4,-4,119*,3,Runt-CBFb TRFRET=17
CCOc1ccc2nc(NCCCNC(=O)c3cc(OC)c(OC)c(OC)c3)c(C#N)cc2c1,-13,135*,60*,81*,Runt-CBFb TRFRET=7
SMILES,Hck Nef HTS,RanGTP-Imp inh,Runt-CBFb FRET,Runt-SMMHC FRET,others
CC(C)C(=O)N(c1ccc2oc(=O)sc2c1)S(=O)(=O)c1cccs1,0,0,58*,37,Runt-CBFb TRFRET=38
COc1ccc(C2CC(=O)N3CN(c4ccccc4F)CSC3=C2C#N)cc1OC (configuration not stated),1,-158,52*,87*,Runt-CBFb TRFRET=17
COc1ccc(-c2cc(=O)oc3cc(OCC(=O)Nc4ccc(CCO)cc4)ccc23)cc1,nt,1,nt,nt,
CCOC(=O)C1=C(Cc2ccc(C)cc2)C(=O)c2ccccc2C1=O,-3,-11,50*,51*,Runt-CBFb TRFRET=-51
CN(C)c1cc(-c2ccc(Br)cc2)oc(=O)c1Cl,9,-1,0,1,
Cc1cc(C)nc(SCCC(=O)N(C)C)n1,1,-2,28,21,
